Assay results published in ChEMBL document CHEMBL4321879, “Novel Class of Colony-Stimulating Factor 1 Receptor Kinase Inhibitors Based on an o-Aminopyridyl Alkynyl Scaffold as Potential Treatment for Inflammatory Disorders” (J Med Chem, 2020).
Active and inactive are the calls of the source. No cut-off for these calls is given here.

Assays:
[1] = target: Macrophage colony-stimulating factor 1 receptor (Homo sapiens, UniProt P07333); test: Inhibition of recombinant CSF1R (unknown origin) using poly (Glu, Tyr)4:1 as substrate measured after 1 hr by ELISA
Mus musculus = test: Antiinflammatory activity in BALB/c mouse assessed as reduction in LPS-induced TNFalpha production at 20 to 40 mg/kg, po pretreated for 4 hrs followed by LPS-stimulation and measured after 1.5 hrs by ELISA; type: functional, organism-based
In short: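 Female BALB/c mice, 8 weeks old, n = 6 per group, dosed orally at 20 or 40 mg/kg in 0.5% CMC-Na/0.25% Tween-80 4 h before ip LPS 5 mg/kg. Orbital-sinus blood was taken at 1.5 h (TNF-α) and 3 h (IL-6). Serum cytokines measured by ELISA. Mean ± SEM, one-way ANOVA with Dunnett's test.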

[2] = target: Receptor tyrosine-protein kinase erbB-2 (Homo sapiens) (UniProt P04626); test: Inhibition of recombinant Erbb2 (unknown origin) at 1000 nM using poly (Glu, Tyr)4:1 as substrate measured after 1 hr by ELISA relative to control
In short: (§1)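 Recombinant kinase was incubated with compound in reaction buffer containing 5 μM ATP, in wells precoated with poly(Glu,Tyr) 4:1, for 1 h at 37 °C. Phosphorylation was detected by ELISA.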

[3] = target: Fibroblast growth factor receptor 1 (Homo sapiens, UniProt P11362); test: Inhibition of recombinant human N-terminal GST-tagged FGFR1 (456 to 765 residues) expressed in baculovirus infected Sf21 insect cells at 1000 nM using poly (Glu, Tyr)4:1 as substrate measured after 1 hr by ELISA relative to control; in short: as §1
[4] = target: Fibroblast growth factor receptor 3 (Homo sapiens, UniProt P22607); test: Inhibition of recombinant human N-terminal His6-tagged FGFR3 (447 to 761 residues) expressed in baculovirus infected Sf21 insect cells at 1000 nM using poly (Glu, Tyr)4:1 as substrate measured after 1 hr by ELISA relative to control; in short: as §1
[5] = target: T1, Fibroblast growth factor receptor 4 (Homo sapiens, UniProt P22455); test: Inhibition of recombinant human N-terminal His6-tagged FGFR4 (442 to 755 residues) expressed in baculovirus infected Sf21 insect cells at 1000 nM using poly (Glu, Tyr)4:1 as substrate measured after 1 hr by ELISA relative to control
In short: (§2)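 ELISA kinase assay: recombinant kinase added to wells precoated with poly(Glu,Tyr)4:1 and incubated with compound in reaction buffer containing 5 μM ATP, 37 °C for 1 h; wells then washed before antibody detection.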

[6] = target: Focal adhesion kinase 1 (Homo sapiens) (UniProt Q05397); test: Inhibition of recombinant human N-terminal His6-tagged FAK (411 to 686 residues) expressed in baculovirus infected Sf21 insect cells at 1000 nM using poly (Glu, Tyr)4:1 as substrate measured after 1 hr by ELISA relative to control; in short: as §1
[7] = target: Vascular endothelial growth factor receptor 2 (Homo sapiens) (UniProt P35968); test: Inhibition of recombinant human VEGFR2 (D1-7) expressed in Spodoptera frugiperda insect cells at 100 nM using poly (Glu, Tyr)4:1 as substrate measured after 1 hr by ELISA relative to control; in short: as §2
[8] = target: Receptor tyrosine-protein kinase erbB-2 (Homo sapiens) (UniProt P04626); test: Inhibition of recombinant Erbb2 (unknown origin) at 100 nM using poly (Glu, Tyr)4:1 as substrate measured after 1 hr by ELISA relative to control; in short: as §1
[9] = target: Insulin receptor (Homo sapiens) (UniProt P06213); test: Inhibition of recombinant human N-terminal His6-tagged IR (1005 to 1310 residues) expressed in baculovirus infected Sf21 insect cells at 100 nM using poly (Glu, Tyr)4:1 as substrate measured after 1 hr by ELISA relative to control; in short: as §2
[10] = target: T1, Fibroblast growth factor receptor 4; test: Inhibition of recombinant human N-terminal His6-tagged FGFR4 (442 to 755 residues) expressed in baculovirus infected Sf21 insect cells at 100 nM using poly (Glu, Tyr)4:1 as substrate measured after 1 hr by ELISA relative to control; in short: as §1
[11] = target: Platelet-derived growth factor receptor beta (Homo sapiens) (UniProt P09619); test: Inhibition of recombinant human N-terminal His6-tagged PDGFRbeta (557 to end residues) expressed in baculovirus infected Sf21 insect cells at 10 nM using poly (Glu, Tyr)4:1 as substrate measured after 1 hr by ELISA relative to control; in short: as §2
c-KIT = c-KIT (Homo sapiens, UniProt P10721); test: Inhibition of recombinant human N-terminal GST-tagged c-KIT (544 to end residues) expressed in baculovirus infected Sf21 insect cells at 10 nM using poly (Glu, Tyr)4:1 as substrate measured after 1 hr by ELISA relative to control; conditions: probe poly (Glu, Tyr)4:1; in short: as §1
[12] = target: Proto-oncogene tyrosine-protein kinase Src (Homo sapiens) (UniProt P12931); test: Inhibition of recombinant human full-length N-terminal His6-tagged Src expressed in Sf21 insect cells at 10 nM using poly (Glu, Tyr)4:1 as substrate measured after 1 hr by ELISA relative to control; in short: as §2
[13] = AUC (0 to t) in Sprague-Dawley rat at 5 mg/kg, po administered via gavage by LC-MS/MS analysis; type: ADME, organism-based; conditions: in vivo
In short: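 Male SD rats (200 ± 20 g) were fasted 12 h with free access to water, n = 3 per group. One group received 2 mg/kg iv in DMSO/EtOH/PEG300/saline (5/5/40/50). The other received 5 mg/kg by oral gavage in DMSO/HPMC (5/95). Femoral-vein plasma was taken at 15–1440 min, methanol-precipitated with internal standard, and measured by LC–MS/MS. Noncompartmental analysis; AUC by trapezoidal method.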

[14] = Oral bioavailability in Sprague-Dawley rat at 5 mg/kg administered via gavage by LC-MS/MS analysis; type: ADME, organism-based; conditions: in vivo
In short: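 Male SD rats (n = 3 per route), fasted 12 h; 5 mg/kg oral gavage (DMSO/HPMC 5/95) versus 2 mg/kg iv (DMSO/EtOH/PEG300/saline). Plasma sampled 15–1440 min, LC–MS/MS; F = AUC0–∞(oral)/AUC0–∞(iv) × dose(iv)/dose(oral) × 100%.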

[15] = MRT (infinity) in Sprague-Dawley rat at 2 mg/kg, iv administered […] by LC-MS/MS analysis; type: ADME, organism-based; conditions: in vivo
In short: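 Male SD rats (200 ± 20 g), fasted 12 h, n = 3; single intravenous dose of 2 mg/kg in DMSO/EtOH/PEG300/saline (5/5/40/50). Femoral vein blood at 15–1440 min; plasma precipitated with methanol containing internal standard, assayed by LC–MS/MS; noncompartmental analysis (MRT = AUMC/AUC, Vss = CL × MRT).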

[16] = target: Voltage-gated inwardly rectifying potassium channel KCNH2 (Homo sapiens, UniProt Q12809); test: Inhibition of human ERG by Qpatch automatic patch-clamp assays

T1 sequence (P22455 22-802 limits assumed): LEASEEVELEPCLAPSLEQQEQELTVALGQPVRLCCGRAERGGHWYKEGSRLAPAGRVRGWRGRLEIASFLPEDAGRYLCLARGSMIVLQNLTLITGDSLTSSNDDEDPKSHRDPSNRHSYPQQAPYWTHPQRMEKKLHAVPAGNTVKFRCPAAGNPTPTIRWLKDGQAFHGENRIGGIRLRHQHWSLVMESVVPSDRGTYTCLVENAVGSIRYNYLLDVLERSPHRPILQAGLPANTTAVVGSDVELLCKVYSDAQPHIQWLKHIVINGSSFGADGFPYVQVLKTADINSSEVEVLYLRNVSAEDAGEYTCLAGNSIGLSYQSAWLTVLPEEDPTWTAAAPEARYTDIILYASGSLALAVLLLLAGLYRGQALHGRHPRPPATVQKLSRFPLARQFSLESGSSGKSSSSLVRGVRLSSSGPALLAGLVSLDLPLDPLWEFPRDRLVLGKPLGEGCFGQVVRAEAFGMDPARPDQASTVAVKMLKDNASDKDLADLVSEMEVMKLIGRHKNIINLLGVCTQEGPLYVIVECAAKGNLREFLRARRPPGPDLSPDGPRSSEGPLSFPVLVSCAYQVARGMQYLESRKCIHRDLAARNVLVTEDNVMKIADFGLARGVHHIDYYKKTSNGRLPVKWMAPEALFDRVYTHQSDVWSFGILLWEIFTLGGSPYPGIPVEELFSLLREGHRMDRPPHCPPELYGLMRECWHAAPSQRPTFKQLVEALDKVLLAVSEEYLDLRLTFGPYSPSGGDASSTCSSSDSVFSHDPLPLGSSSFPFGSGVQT
Sequence of Receptor tyrosine-protein kinase erbB-2 (Homo sapiens) (P04626 whole entry, the tested form may be a part): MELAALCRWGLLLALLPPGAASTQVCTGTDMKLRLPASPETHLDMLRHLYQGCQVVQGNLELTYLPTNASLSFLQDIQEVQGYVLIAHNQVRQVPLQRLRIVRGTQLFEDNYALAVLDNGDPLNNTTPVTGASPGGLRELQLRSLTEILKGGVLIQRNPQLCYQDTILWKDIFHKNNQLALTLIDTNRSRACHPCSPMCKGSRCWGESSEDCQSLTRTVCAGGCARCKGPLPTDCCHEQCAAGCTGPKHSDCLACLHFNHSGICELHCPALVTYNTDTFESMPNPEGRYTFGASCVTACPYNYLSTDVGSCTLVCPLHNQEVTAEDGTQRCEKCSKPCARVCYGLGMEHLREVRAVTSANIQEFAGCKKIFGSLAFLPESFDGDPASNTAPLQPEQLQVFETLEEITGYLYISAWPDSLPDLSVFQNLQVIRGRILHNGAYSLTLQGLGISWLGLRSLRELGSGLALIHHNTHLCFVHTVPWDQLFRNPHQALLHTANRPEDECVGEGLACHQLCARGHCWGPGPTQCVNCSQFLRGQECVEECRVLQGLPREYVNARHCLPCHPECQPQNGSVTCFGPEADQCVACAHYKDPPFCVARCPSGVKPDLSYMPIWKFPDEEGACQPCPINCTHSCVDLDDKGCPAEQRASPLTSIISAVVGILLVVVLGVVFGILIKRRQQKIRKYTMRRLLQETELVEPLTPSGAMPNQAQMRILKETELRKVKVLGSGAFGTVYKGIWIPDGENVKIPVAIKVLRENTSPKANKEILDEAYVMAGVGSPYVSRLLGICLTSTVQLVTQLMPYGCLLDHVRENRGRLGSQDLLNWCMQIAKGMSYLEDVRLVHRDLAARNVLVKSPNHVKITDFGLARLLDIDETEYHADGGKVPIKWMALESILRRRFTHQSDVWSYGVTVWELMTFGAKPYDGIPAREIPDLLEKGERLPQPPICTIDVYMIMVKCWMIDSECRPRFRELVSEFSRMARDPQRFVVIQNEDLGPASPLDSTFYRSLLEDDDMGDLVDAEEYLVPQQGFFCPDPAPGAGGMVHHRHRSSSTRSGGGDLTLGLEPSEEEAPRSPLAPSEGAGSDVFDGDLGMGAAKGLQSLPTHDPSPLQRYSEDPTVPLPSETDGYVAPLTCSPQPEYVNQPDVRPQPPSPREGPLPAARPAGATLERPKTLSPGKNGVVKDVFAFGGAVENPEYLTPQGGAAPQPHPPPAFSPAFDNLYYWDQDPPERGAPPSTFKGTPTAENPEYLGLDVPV
Sequence of Focal adhesion kinase 1 (Homo sapiens) (Q05397 2-1052 limits assumed): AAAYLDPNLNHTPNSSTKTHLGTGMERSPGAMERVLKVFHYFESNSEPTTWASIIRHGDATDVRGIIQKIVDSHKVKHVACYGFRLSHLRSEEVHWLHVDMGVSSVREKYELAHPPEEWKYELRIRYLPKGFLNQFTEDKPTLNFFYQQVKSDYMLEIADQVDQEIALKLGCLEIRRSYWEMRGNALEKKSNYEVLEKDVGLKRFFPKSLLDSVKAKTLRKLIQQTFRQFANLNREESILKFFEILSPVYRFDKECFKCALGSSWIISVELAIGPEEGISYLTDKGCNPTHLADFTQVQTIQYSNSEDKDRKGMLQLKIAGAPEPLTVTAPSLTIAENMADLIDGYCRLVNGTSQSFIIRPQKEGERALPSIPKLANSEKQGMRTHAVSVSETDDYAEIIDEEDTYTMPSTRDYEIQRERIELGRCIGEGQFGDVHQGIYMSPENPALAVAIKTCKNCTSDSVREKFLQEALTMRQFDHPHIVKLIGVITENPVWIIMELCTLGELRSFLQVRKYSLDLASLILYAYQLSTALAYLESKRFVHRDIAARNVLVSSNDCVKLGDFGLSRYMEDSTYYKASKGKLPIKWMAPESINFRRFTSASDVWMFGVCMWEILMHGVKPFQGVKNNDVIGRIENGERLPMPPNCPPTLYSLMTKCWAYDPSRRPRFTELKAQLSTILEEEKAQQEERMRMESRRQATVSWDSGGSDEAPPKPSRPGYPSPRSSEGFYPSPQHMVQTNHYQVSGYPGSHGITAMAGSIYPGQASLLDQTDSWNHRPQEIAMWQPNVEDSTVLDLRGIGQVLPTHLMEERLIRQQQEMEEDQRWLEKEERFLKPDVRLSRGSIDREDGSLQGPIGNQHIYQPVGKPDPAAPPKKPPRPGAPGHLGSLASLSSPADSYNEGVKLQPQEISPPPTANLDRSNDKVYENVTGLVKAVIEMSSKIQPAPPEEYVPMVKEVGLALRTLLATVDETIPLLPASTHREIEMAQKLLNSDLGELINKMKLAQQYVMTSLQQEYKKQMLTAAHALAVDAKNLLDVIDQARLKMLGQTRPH
Sequence of Macrophage colony-stimulating factor 1 receptor (P07333 whole entry): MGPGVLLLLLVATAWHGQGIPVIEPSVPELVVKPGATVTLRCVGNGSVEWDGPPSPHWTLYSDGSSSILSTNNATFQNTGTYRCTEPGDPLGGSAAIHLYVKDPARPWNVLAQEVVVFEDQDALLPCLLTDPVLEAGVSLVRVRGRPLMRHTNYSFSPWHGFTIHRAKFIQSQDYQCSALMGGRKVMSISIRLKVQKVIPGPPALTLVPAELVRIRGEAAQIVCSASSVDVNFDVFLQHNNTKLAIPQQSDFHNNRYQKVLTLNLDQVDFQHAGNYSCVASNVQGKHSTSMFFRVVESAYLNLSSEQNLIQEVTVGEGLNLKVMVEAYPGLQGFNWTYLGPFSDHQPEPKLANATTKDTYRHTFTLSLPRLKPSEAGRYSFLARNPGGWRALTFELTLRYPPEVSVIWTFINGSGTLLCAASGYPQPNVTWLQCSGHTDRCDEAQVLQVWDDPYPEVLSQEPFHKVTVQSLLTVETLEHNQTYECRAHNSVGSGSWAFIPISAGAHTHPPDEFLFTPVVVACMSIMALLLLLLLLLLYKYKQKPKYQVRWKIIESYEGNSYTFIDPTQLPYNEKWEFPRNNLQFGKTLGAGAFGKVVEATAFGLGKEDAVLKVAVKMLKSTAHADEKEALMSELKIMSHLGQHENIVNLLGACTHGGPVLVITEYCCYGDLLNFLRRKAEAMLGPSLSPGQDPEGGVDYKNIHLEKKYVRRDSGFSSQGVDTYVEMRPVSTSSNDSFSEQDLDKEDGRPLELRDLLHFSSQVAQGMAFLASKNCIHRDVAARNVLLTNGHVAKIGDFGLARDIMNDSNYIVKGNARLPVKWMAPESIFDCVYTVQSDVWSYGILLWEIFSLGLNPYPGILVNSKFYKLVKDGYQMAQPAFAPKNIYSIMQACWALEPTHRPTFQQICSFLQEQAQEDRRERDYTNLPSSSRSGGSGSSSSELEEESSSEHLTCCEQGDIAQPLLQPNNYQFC
Sequence of Proto-oncogene tyrosine-protein kinase Src (Homo sapiens) (P12931 2-536 limits assumed): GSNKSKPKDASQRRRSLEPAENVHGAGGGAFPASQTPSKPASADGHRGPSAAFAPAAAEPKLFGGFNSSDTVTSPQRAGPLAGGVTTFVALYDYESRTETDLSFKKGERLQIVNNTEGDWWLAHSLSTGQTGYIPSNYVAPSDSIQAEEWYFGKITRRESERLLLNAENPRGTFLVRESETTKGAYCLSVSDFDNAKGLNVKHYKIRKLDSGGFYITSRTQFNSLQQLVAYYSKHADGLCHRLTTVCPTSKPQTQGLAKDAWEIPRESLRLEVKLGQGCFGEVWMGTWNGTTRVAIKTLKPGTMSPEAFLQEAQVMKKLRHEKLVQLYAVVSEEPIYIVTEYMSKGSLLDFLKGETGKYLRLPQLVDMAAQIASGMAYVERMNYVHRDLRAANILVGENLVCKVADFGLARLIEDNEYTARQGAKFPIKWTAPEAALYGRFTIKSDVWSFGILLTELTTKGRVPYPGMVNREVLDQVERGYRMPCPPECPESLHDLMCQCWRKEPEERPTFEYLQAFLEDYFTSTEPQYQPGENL

## Cc1ccc(C(=O)Nc2ccc(Cl)cc2)cc1C#Cc1cc(-c2cnn(C)c2)cnc1N
[1]
  IC50: 0.7 nM
Mus musculus
  Activity: Active
[2]
  inhibition: 9.5%
[3]
  inhibition: 0%
[4]
  inhibition: 2.3%
[5]
  inhibition: 7.4%
[6]
  inhibition: 10.8%
[7]
  inhibition: 83.6%
[8]
  inhibition: 8.8%
[9]
  inhibition: 2.1%
[10]
  inhibition: 0%
[11]
  inhibition: 14.7%
c-KIT
  inhibition at 1 h, 0.01 µM: 70.4%
[12]
  inhibition: 1.5%
[13]
  AUC(0-t): 634 ng·h/mL
[14]
  bioavailability: 34.8%
[15]
  MRT inf: 2.3 h
[16]
  IC50: > 40 µM
